In paper PMC11052883 (Clinical Pharmacokinetics, 2024):
Values joined by “and” are separate entries in the source; they are usually repeats but may differ in a detail not shown here. Equal entries are not always repeated. Square brackets hold non-standard residues; d marks the D form. Peptide text beside a SMILES is read from it. * marks the point of attachment. Dolaproine = CO[C@@H]([C@@H]1CCCN1)[C@@H](C)C(=O)O; Dil = CC[C@H](C)[C@H](NC)[C@@H](CC(=O)O)OC; X1 = C[C@@H](N*)[C@@H](O)c1ccccc1; NMeV = CN[C@H](C(=O)O)C(C)C

Key:
[1] = tested on: MRP2; conditions: in vitro, cited from earlier work
[2] = tested on: BSEP; conditions: in vitro, clinically relevant concentrations; cited from earlier work
[3] = tested on: QTcF interval; conditions: cited from earlier work; for Cmax geometric mean: EV-102, after third dose, cycle 1 day 15, 1.25 mg/kg
[4] = Population PK: effect of mild hepatic impairment on model-predicted exposures; assay type: in vivo, human; conditions: mild hepatic impairment compared with normal hepatic function
[5] = Population PK: model-predicted exposures by race/ethnicity; assay type: in vivo, human; conditions: for difference in exposure, lower in Asian patients: cycle 1 AUC0–28d and Cmax, Asian vs non-Asian; for geometric least square mean ratios of Cmax, AUC0–28d and Ctrough lower in Japanese than non-Japanese patients: population PK model-simulated
[6] = tested on: BCRP; conditions: in vitro; cited from earlier work
[7] = tested on: OCT1; conditions: in vitro, clinically relevant concentrations; cited from earlier work
[8] = tested on: OAT3; conditions: in vitro, cited from earlier work
[9] = tested on: P-glycoprotein (P-gp); conditions: in vitro, cited from earlier work
[10] = tested on: OATP1B3; conditions: in vitro, cited from earlier work
[11] = tested on: plasma proteins; conditions: 3H-MMAE, human plasma; cited from earlier work
[12] = Population PK analysis of five clinical studies; assay type: in vivo, human; conditions: enfortumab vedotin 0.5–1.25 mg/kg
[13] = tested on: cytochrome P450 (CYP) 3A4; conditions: background statement, no reference given; cited from earlier work
[14] = tested on: OATP1B1; conditions: in vitro, cited from earlier work
[15] = target: human ether-a-go-go–related (hERG) channel (Homo sapiens, UniProt Q12809); experiment: hERG channel inhibition, whole-cell voltage clamp; assay type: cell-based
Procedure, shortened: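 In vitro hERG current by conventional whole-cell voltage clamp, with MMAE (free payload) tested at concentrations up to 100 μM. Half-maximal inhibitory concentration is estimated from the concentration–inhibition data. The comparator is the mean estimated maximum unbound plasma MMAE concentration in patients after a third 1.25 mg/kg dose, using an unbound fraction of 0.32.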

[16] = tested on: OAT1; conditions: in vitro, cited from earlier work
[17] = EV-201 clinical PK of ADC, TAb and free MMAE after enfortumab vedotin 1.25 mg/kg; assay type: in vivo, human; conditions: for AUCd0–14: cycle 1, dose 3, day 15, geometric mean (%CV)
[18] = tested on: OCT2; conditions: in vitro, cited from earlier work
[19] = tested on: QTcF interval; experiment: EV-102 concentration–QTcF analysis; assay type: in vivo, human; conditions: patients, third dose of enfortumab vedotin 1.25 mg/kg
[20] = tested on: plasma proteins; experiment: MMAE protein binding in human plasma; assay type: in vitro ADME; conditions: used for unbound Cmax
[21] = tested on: CYP3A; conditions: when administered as part of an ADC; cited from earlier work
[22] = MMAE given as brentuximab vedotin; cited from earlier work
[23] = tested on: mUC and other Nectin-4–expressing malignant solid tumors; experiment: EV-101 phase I dose-escalation; assay type: in vivo, human
[24] = tested on: locally advanced or metastatic urothelial carcinoma; experiment: EV-301 phase III: exposure–response for overall survival; assay type: in vivo, human; conditions: enfortumab vedotin range across ADC Cavg quartiles
[25] = Adverse events in pooled enfortumab vedotin 1.25 mg/kg safety group; assay type: in vivo, human; conditions: for patients with grade 3 or higher TRAEs / patients with serious TRAEs: 1.25 mg/kg safety analysis group; for patients with TRAE grade 3 or higher / patients with serious TRAE: 1.25 mg/kg
Procedure, shortened: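 Pooled integrated safety dataset (N = 680) from the clinical development program. Patients received monotherapy at 1.25 mg/kg (maximum 125 mg) as a 30-min IV infusion on days 1, 8 and 15 of each 28-day cycle until progression or unacceptable toxicity. Treatment-emergent and treatment-related AEs, including serious events, were tabulated by subgroups of concomitant inhibitor use.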

[26] = tested on: Nectin-4–expressing malignant solid tumors; experiment: AGS-22M6E-11-1 phase I study; assay type: in vivo, human; conditions: for median t½: observed concentrations
Procedure, shortened: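 First-in-human study in which patients received an intravenous infusion every 3 weeks at 0.6 or 1.2 mg/kg. ADC is measured as antibody carrying any amount of conjugated MMAE. Median half-life is derived from observed ADC concentrations at each dose level. Safety, tolerability and clinical response are assessed per dose cohort.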

[27] = tested on: locally advanced or metastatic urothelial carcinoma; experiment: EV-201; assay type: in vivo, human; conditions: upper three ADC Cavg exposure quartiles
[28] = clinically relevant concentrations

Chain of human ether-a-go-go–related (hERG) channel (Q12809 whole entry): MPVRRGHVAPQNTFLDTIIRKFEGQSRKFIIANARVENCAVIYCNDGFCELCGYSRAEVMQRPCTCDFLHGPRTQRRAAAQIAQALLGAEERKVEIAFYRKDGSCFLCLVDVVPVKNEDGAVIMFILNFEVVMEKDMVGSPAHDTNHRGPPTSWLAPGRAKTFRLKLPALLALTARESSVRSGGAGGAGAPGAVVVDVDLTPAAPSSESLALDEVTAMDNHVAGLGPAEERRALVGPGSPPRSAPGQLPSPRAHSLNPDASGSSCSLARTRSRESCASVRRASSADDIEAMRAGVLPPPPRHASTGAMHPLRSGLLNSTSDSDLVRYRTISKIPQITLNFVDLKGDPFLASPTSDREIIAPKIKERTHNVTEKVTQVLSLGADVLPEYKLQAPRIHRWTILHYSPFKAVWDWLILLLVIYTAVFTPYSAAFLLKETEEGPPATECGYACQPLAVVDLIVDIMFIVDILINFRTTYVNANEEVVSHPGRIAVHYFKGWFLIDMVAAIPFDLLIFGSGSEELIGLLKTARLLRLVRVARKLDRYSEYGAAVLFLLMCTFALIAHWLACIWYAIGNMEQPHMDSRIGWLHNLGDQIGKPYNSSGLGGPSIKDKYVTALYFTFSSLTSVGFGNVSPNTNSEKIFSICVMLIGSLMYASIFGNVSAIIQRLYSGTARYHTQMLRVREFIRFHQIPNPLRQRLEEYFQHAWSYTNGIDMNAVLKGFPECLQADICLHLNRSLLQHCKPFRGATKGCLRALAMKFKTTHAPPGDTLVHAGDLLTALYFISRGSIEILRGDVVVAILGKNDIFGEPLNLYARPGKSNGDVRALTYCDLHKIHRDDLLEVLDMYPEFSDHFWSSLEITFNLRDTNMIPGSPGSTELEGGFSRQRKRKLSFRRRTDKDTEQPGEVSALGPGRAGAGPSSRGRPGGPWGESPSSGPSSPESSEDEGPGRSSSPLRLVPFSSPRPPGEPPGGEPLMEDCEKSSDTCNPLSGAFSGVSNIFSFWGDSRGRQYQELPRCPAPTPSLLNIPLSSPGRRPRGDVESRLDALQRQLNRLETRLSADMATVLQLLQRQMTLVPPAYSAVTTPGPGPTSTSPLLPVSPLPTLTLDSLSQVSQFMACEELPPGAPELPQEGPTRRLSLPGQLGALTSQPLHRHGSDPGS

CC[C@H](C)[C@@H]([C@@H](CC(=O)N1CCC[C@H]1[C@H](OC)[C@@H](C)C(=O)N[C@H](C)[C@@H](O)c1ccccc1)OC)N(C)C(=O)[C@@H](NC(=O)[C@@H](NC)C(C)C)C(C)C [MMAE, monomethyl auristatin E] (H-[NMeV]V[Dil][Dolaproine]-X1)
inhibitor of MRP2 [1, 28]: not an inhibitor
substrate of MRP2 [1]: not a substrate
inhibitor of BSEP [2]: not an inhibitor
Cmax geometric mean [3]: 3.94 ng/mL
Predicted dQTcF interval (population mean change in QTcF), mean (SE in table) ([3]; at geometric mean Cmax, 1.25 mg/kg): -3.14 ms
increase in AUC0–28d [4]: 37%
increase in Cmax [4]: 31%
difference in exposure, lower in Asian patients [5]: < 11%
geometric least square mean ratios of Cmax, AUC0–28d and Ctrough lower in Japanese than non-Japanese patients [5]: 2.7–11.6%
substrate of BCRP [6]: not a substrate
inhibitor of OCT1 [7]: not an inhibitor
inhibitor of OAT3 [8, 28]: not an inhibitor
substrate of OAT3 [8]: not a substrate
inhibitor of P-gp [9, 28]: not an inhibitor
substrate of P-gp [9]: substrate
inhibitor of OATP1B3 [10, 28]: not an inhibitor
substrate of OATP1B3 [10]: not a substrate
bound to plasma proteins [11]: 67.9–82.2%
mean clearance [12]: 2.11 L/h
metabolizing enzyme [13]: primarily metabolized by cytochrome P450 (CYP) 3A4
inhibitor of OATP1B1 [14, 28]: not an inhibitor
substrate of OATP1B1 [14]: not a substrate
IC50 estimate relative to mean maximum unbound MMAE concentration ([15]; 100 μM vs 0.002 μM): approximately 50,000 fold
IC50 ([15]; read-out: half maximal inhibitory concentration, concentrations up to 100 μM): > 100 µM
inhibitor of OAT1 [16, 28]: not an inhibitor
substrate of OAT1 [16]: not a substrate
Mean Cmax ([17]; across cycles 1 and 2, enfortumab vedotin 1.25 mg/kg): 2.4 to 3.9 ng/mL
time to peak concentration ([17]; after dosing of enfortumab vedotin 1.25 mg/kg): 2 to 3 days
Cmax lower than that of ADC ([17]; enfortumab vedotin 1.25 mg/kg): more than 1000 fold
inhibitor of OCT2 [18, 28]: not an inhibitor
substrate of OCT2 [18]: not a substrate
mean estimate of maximum unbound MMAE concentration [19]: 0.002 μM and 1.26 ng/mL
unbound fraction [20]: 0.32
inhibitor or inducer of CYP3A [21]: neither an inhibitor nor an inducer
share of excreted MMAE that was excreted in feces [22]: approximately 72%
total MMAE administered excreted in feces and urine [22]: approximately 24%

Enfortumab vedotin: fully human anti–Nectin-4 IgG1 kappa monoclonal antibody conjugated to MMAE via a protease-cleavable maleimidocaproyl valine–citrulline linker
maximum tolerated dose ([23]; EV-101, 0.5–1.25 mg/kg): not identified
confirmed objective response rate [ORR] ([23]; EV-101, 1.25-mg/kg dose level): 42.9%
QT prolongation ([3]; EV-102, 1.0 or 1.25 mg/kg): No clinically meaningful QT prolongation was observed
slope estimate, dQTcF vs concentration ([3]; EV-102, 1.0 or 1.25 mg/kg): 0.539 ms/(μg/mL)
Cmax geometric mean [3]: 20100 ng/mL
difference in exposure, lower in Asian patients [5]: < 11%
geometric least square mean ratios of Cmax, AUC0–28d and Ctrough lower in Japanese than non-Japanese patients [5]: 2.7–11.6%
median OS [24]: 11.0–15.2 months
mean clearance [12]: 0.11 L/h
patients with grade 3 or higher TRAEs ([25]; mild CYP3A inhibitors): 51.1%
patients with serious TRAEs ([25]; mild CYP3A inhibitors): 20.7%
patients with grade 3 or higher TRAEs ([25]; moderate CYP3A inhibitors): 61.8%
patients with serious TRAEs ([25]; moderate CYP3A inhibitors): 28.7%
patients with grade 3 or higher TRAEs ([25]; not receiving CYP3A inhibitors): 41.5%
patients with serious TRAEs ([25]; not receiving CYP3A inhibitors): 14.4%
patients with TRAE grade 3 or higher ([25]; not receiving P-gp inhibitors): 33.3%
patients with serious TRAE ([25]; not receiving P-gp inhibitors): 10.0%
patients with TRAE grade 3 or higher ([25]; receiving P-gp inhibitors): 56.8%
patients with serious TRAE ([25]; receiving P-gp inhibitors): 24.3%
clinical response ([26]; 0.6 mg/kg and 1.2 mg/kg every 3 weeks): clinical response was not observed
median t½ ([26]; 1.2 mg/kg intravenous dose): 57.4 h
median t½ ([26]; 0.6-mg/kg dose): 39.6 h
ORR (complete and partial responses) [27]: 55–64%
AUCd0–14 ([17]; listed as ADC): 34.7 µg·days/mL

TAb: analyte: fully conjugated, partially conjugated, and unconjugated antibody after enfortumab vedotin administration
geometric mean ratio (GMR) of accumulation ([17]; after repeat enfortumab vedotin dosing): 1.1
AUCd0–14 [17]: 98.1 µg·days/mL
average Ctrough, TAb relative to ADC ([17]; end of cycle 1): approximately 5.5 fold
